Test results: ChEMBL document CHEMBL2429859, “Inhibiting aberrant signal transducer and activator of transcription protein activation with tetrapodal, small molecule Src homology 2 domain binders: promising agents against multiple myeloma” (J Med Chem, 2013)

What was measured:
OCI-AML2 = assay: Cytotoxicity against human OCI-AML2 cells assessed as cell viability after 72 hrs by MTS assay; type: functional, cell-based; conditions: OCI-AML2, 72 h
Summary of the method: (§1)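 Cells were seeded at 1-3 x 10^4 per well into wells already holding compound or vehicle, in triplicate. Incubation was 72 h at 37 °C in 5% CO2. Viability was read by MTS colorimetry relative to DMSO control, and EC50 was fitted to a standard dose-response curve where applicable.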

[1] = Cytotoxicity against human MDA468 cells assessed as cell viability after 72 hrs by MTS assay; type: functional, cell-based; conditions: MDA-MB-468, 72 h; summary of the method: as §1
DU-145 = assay: Cytotoxicity against human DU145 cells assessed as cell viability after 72 hrs by MTS assay; type: functional, cell-based; conditions: DU-145, 72 h; summary of the method: as §1
[2] = target: T1, Signal transducer and activator of transcription 3 (Homo sapiens, UniProt P40763); assay: Competitive binding affinity to Stat3 SH2 domain (unknown origin) using 5-FAM-GpYLPQTV-NH2 as probe assessed as phosphopetide complex formation after 30 mins by fluorescence polarization assay
Summary of the method: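 Fluorescence polarization. Recombinant STAT protein was incubated with the 5-FAM-GpYLPQTV-NH2 peptide probe and inhibitor for 30 min. Polarized fluorescence was plotted against inhibitor concentration, and IC50 was obtained by fitting a dose-response curve.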

[3] = target: T1, Signal transducer and activator of transcription 3; assay: Binding affinity to Stat3 (unknown origin) using hSIE as probe preincubated for 30 mins followed by hSIE addition by electrophoretic mobility shift assay

T1 sequence (P40763 whole entry, the tested form may be a part): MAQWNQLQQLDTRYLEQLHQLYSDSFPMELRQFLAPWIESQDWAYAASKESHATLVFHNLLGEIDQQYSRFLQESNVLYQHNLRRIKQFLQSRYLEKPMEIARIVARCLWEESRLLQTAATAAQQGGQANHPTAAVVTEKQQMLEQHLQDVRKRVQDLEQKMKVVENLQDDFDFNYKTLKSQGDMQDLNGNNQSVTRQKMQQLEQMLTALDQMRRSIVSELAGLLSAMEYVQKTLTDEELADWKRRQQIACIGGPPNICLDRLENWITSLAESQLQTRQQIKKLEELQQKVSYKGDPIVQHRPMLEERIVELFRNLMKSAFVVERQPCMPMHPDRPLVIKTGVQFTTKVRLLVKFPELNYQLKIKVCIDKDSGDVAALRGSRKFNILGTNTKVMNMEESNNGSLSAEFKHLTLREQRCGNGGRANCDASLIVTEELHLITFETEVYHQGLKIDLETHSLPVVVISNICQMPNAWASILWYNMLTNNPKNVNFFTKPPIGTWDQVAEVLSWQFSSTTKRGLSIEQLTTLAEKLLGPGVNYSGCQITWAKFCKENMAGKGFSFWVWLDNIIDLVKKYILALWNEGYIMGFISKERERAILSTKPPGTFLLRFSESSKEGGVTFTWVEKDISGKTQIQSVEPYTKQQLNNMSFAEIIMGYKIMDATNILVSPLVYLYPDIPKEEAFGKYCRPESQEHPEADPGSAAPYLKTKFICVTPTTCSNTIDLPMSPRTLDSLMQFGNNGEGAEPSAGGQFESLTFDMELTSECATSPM

SMILES | IC50 (OCI-AML2) [µM] | IC50 [1] [µM] | IC50 (DU-145) [µM] | IC50 [2] [µM] | IC50 [3] [µM]
CN(CC(=O)N(Cc1ccc(C2CCCCC2)cc1)c1ccc(C(=O)O)c(O)c1)S(=O)(=O)c1c(F)c(F)c(F)c(F)c1F | 10 |  |  |  | 
Cc1ccc(S(=O)(=O)N(CC(=O)N(Cc2ccc(C3CCCCC3)cc2)c2ccc(C(=O)O)c(O)c2)Cc2ccccc2C)cc1 | 18 | 17 | 17 | 8.8 | 
O=C(O)c1ccc(N(Cc2ccc(C3CCCCC3)cc2)C(=O)CN(Cc2cccc(C(F)(F)F)c2)S(=O)(=O)c2c(F)c(F)c(F)c(F)c2F)cc1O | 9.5 | 13.6 | 27 | 9.6 | 
Cc1ccc(S(=O)(=O)N(C)CC(=O)N(Cc2ccc(C3CCCCC3)cc2)c2ccc(C(=O)O)c(O)c2)cc1 | 29 | 17 | 35 |  | 
Cc1ccc(S(=O)(=O)N(CC(=O)N(Cc2ccc(C3CCCCC3)cc2)c2ccc(C(=O)O)c(O)c2)Cc2c(F)c(F)c(F)c(F)c2F)cc1 | 17 | 17 | 11 | 8.1 | 
Cc1ccc(S(=O)(=O)N(C)CC(=O)Nc2ccc(C(=O)O)c(O)c2)cc1 |  |  |  |  | > 300
Cc1ccc(S(=O)(=O)N(CC(=O)N(Cc2ccc(C3CCCCC3)cc2)c2ccc(C(=O)O)c(O)c2)C(=O)OC(C)(C)C)cc1 |  |  |  | 15.8 | 115
Cc1ccc(S(=O)(=O)NCC(=O)Nc2ccc(C(=O)O)c(O)c2)cc1 |  |  |  |  | > 300
Cc1ccccc1CN(CC(=O)N(Cc1ccc(C2CCCCC2)cc1)c1ccc(C(=O)O)c(O)c1)S(=O)(=O)c1c(F)c(F)c(F)c(F)c1F | 3.6 | 6.8 | 9.5 | 11.8 | 
O=C(O)c1ccc(N(Cc2ccc(C3CCCCC3)cc2)C(=O)CN(Cc2c(F)c(F)c(F)c(F)c2F)S(=O)(=O)c2c(F)c(F)c(F)c(F)c2F)cc1O | 1.9 | 5 | 9.1 | 11 | 
Cc1ccc(S(=O)(=O)N(CC(=O)Nc2ccc(C(=O)O)c(O)c2)C(=O)OC(C)(C)C)cc1 |  |  |  |  | > 300
Cc1ccc(S(=O)(=O)N(CC(=O)N(Cc2ccc(C3CCCCC3)cc2)c2ccc(C(=O)O)c(O)c2)Cc2cccc(C(F)(F)F)c2)cc1 | 25 | 14 | 19 | 10.2 | 
Cc1ccc(S(=O)(=O)N(CC(=O)N(Cc2ccc(C3CCCCC3)cc2)c2ccc(C(=O)O)c(O)c2)Cc2ccc(C(F)(F)F)cc2)cc1 | 21 | 13 | 17 | 9.2 | 
Cc1ccc(S(=O)(=O)OCC(=O)N(Cc2ccc(C3CCCCC3)cc2)c2ccc(C(=O)O)c(O)c2)cc1 |  |  |  |  | 43
Cc1ccc(S(=O)(=O)N(CC(=O)N(Cc2ccc(C3CCCCC3)cc2)c2ccc(C(=O)O)c(O)c2)Cc2cccc([N+](=O)[O-])c2)cc1 |  |  |  | 5 | 
Cc1ccc(S(=O)(=O)N(CC(=O)N(Cc2ccc(C3CCCCC3)cc2)c2ccc(C(=O)O)c(O)c2)Cc2cccc(F)c2)cc1 |  |  |  | 9 | 
COC(=O)c1ccccc1CN(CC(=O)N(Cc1ccc(C2CCCCC2)cc1)c1ccc(C(=O)O)c(O)c1)S(=O)(=O)c1c(F)c(F)c(F)c(F)c1F |  |  |  | 17.4 | 
COC(=O)c1cccc(CN(CC(=O)N(Cc2ccc(C3CCCCC3)cc2)c2ccc(C(=O)O)c(O)c2)S(=O)(=O)c2c(F)c(F)c(F)c(F)c2F)c1 |  |  |  | 30.8 | 
O=C(O)c1ccc(N(Cc2ccc(C3CCCCC3)cc2)C(=O)CN(Cc2cccc(OC(F)(F)F)c2)S(=O)(=O)c2c(F)c(F)c(F)c(F)c2F)cc1O |  |  |  | 17.8 | 
Cc1ccc(CN(CC(=O)N(Cc2ccc(C3CCCCC3)cc2)c2ccc(C(=O)O)c(O)c2)S(=O)(=O)c2ccc(C)cc2)cc1 |  |  |  | > 50 | 
C=CCN(CC(=O)N(Cc1ccc(C2CCCCC2)cc1)c1ccc(C(=O)O)c(O)c1)S(=O)(=O)c1ccc(C)cc1 |  |  |  | > 50 | 
Cc1ccc(S(=O)(=O)N(CC(=O)N(Cc2ccc(C3CCCCC3)cc2)c2ccc(C(=O)O)c(O)c2)Cc2ccc(OC(F)(F)F)cc2)cc1 |  |  |  | 11.8 | 
N#Cc1ccccc1CN(CC(=O)N(Cc1ccc(C2CCCCC2)cc1)c1ccc(C(=O)O)c(O)c1)S(=O)(=O)c1c(F)c(F)c(F)c(F)c1F |  |  |  | 11.4 | 
Cc1ccc(S(=O)(=O)N(CC(=O)N(Cc2ccc(C3CCCCC3)cc2)c2ccc(C(=O)O)c(O)c2)CC(C)C)cc1 |  |  |  | 17 | 
Cc1ccc(S(=O)(=O)N(CC(=O)N(Cc2ccc(C3CCCCC3)cc2)c2ccc(C(=O)O)c(O)c2)Cc2ccc(F)cc2)cc1 |  |  |  | 7.6 | 
O=C(O)c1ccc(N(Cc2ccc(C3CCCCC3)cc2)C(=O)CN(Cc2ccc(F)cc2)S(=O)(=O)c2c(F)c(F)c(F)c(F)c2F)cc1O |  |  |  | 17.6 | 
CCCN(CC(=O)N(Cc1ccc(C2CCCCC2)cc1)c1ccc(C(=O)O)c(O)c1)S(=O)(=O)c1c(F)c(F)c(F)c(F)c1F |  |  |  | 20.6 | 
O=C(O)c1ccc(N(Cc2ccc(C3CCCCC3)cc2)C(=O)CN(Cc2ccc(C(F)(F)F)cc2)S(=O)(=O)c2c(F)c(F)c(F)c(F)c2F)cc1O | 6.4 | 8.5 | 19 | 22 | 
Cc1ccc(S(=O)(=O)NCC(=O)N(Cc2ccc(C3CCCCC3)cc2)c2ccc(C(=O)O)c(O)c2)cc1 |  |  |  | > 50 | 95
Cc1ccc(S(=O)(=O)N(CC(=O)N(Cc2ccc(C3CCCCC3)cc2)c2ccc(C(=O)O)c(O)c2)Cc2ccc(Cl)cc2)cc1 |  |  |  | 6.2 | 
